Experimental data taken from ChEMBL document CHEMBL2434878, “Synthesis and antimycobacterial activity of analogues of the bioactive natural products sampangine and cleistopholine” (Eur J Med Chem, 2013).
Converted amounts (≈) assume the structure as drawn.

Columns and labels:
[1] = test system: Mycobacterium tuberculosis; experiment: Antimicrobial activity against Mycobacterium tuberculosis H37Rv ATCC 27294 expressing luciferase reporter gene infected in mouse J774 macrophages assessed as intracellular growth inhibition at 0.5 uM after 4 days by luminometry relative to untreated control; type: functional; settings: H37Rv ATCC 27294, J774, 96 h, read-out: GI
Procedure, shortened: (§1)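 J774.A1 murine macrophages were seeded at 40,000 cells/well, recovered overnight and infected with luminescent H37Rv. From 24 h post-infection, cells were treated for 4 days in DMEM with penicillin and fungizone, without gentamicin. Growth was read by luminescence after 1% n-decanal and expressed as percent inhibition versus untreated, in triplicate. Macrophage viability was checked by trypan blue.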

[2] = test system: Mycobacterium tuberculosis; experiment: Antimicrobial activity against Mycobacterium tuberculosis H37Rv ATCC 27294 expressing luciferase reporter gene assessed as growth inhibition at 0.1 uM after 6 days by luminometry relative to control; type: functional; settings: H37Rv ATCC 27294, 144 h, read-out: GI
Procedure, shortened: (§2)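 Single-concentration screen of the luminescent H37Rv reporter strain in 7H9-10% FCS, inoculated at 50,000 RLU/ml, 6 days at 37 °C. Luminescence was read after n-decanal addition. Percent inhibition is versus the untreated culture, as the mean of triplicate cultures.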

[3] = Therapeutic index, ratio of IC50 for human HepG2/C3A cells to GI50 for Mycobacterium tuberculosis H37Rv ATCC 27294; type: cell-based; settings: read-out: TI
Procedure, shortened: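 TI is NI50/GI50. NI50 came from a neutral red uptake assay in C3A hepatocytes (40,000 cells/well, 24 h exposure at 37 °C, 3 h dye, OD 530 nm with 620 nm reference): the concentration reducing dye uptake by 50%. GI50 came from the 6-day luminescent H37Rv assay.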

[4] = Cytotoxicity against human HepG2/C3A cells after 24 hrs by neutral red dye uptake assay; type: cell-based
[5] = test system: Mycobacterium tuberculosis; experiment: Antimicrobial activity against Mycobacterium tuberculosis H37Rv ATCC 27294 expressing luciferase reporter gene infected in mouse J774 macrophages assessed as intracellular growth inhibition at 1 uM after 4 days by luminometry relative to untreated control; type: functional; settings: H37Rv ATCC 27294, J774, 96 h, read-out: GI; procedure, shortened: as §1
[6] = test system: Mycobacterium tuberculosis; experiment: Antimicrobial activity against Mycobacterium tuberculosis H37Rv ATCC 27294 expressing luciferase reporter gene infected in mouse J774 macrophages assessed as intracellular growth inhibition at 2 uM after 4 days by luminometry relative to untreated control; type: functional; settings: H37Rv ATCC 27294, J774, 96 h, read-out: GI; procedure, shortened: as §1
[7] = test system: Mycobacterium tuberculosis; experiment: Antimicrobial activity against Mycobacterium tuberculosis H37Rv ATCC 27294 expressing luciferase reporter gene assessed as reduction in bacterial count after 6 days by luminometry; type: functional; settings: H37Rv ATCC 27294, 144 h
Procedure, shortened: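 MIC by serial dilution in the 6-day luminescent H37Rv assay (7H9-10% FCS, 50,000 RLU/ml inoculum, triplicate wells, n-decanal read-out). MIC is the concentration giving at least one log10 reduction in signal versus the untreated control.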

[8] = test system: Mycobacterium tuberculosis; experiment: Antimicrobial activity against Mycobacterium tuberculosis H37Rv ATCC 27294 expressing luciferase reporter gene assessed as growth inhibition at 10 uM after 6 days by luminometry relative to control; type: functional; settings: H37Rv ATCC 27294, 144 h, read-out: GI; procedure, shortened: as §2
[9] = test system: Mycobacterium tuberculosis; experiment: Antimicrobial activity against Mycobacterium tuberculosis H37Rv ATCC 27294 expressing luciferase reporter gene assessed as growth inhibition at 1 uM after 6 days by luminometry relative to control; type: functional; settings: H37Rv ATCC 27294, 144 h, read-out: GI; procedure, shortened: as §2
[10] = test system: Mycobacterium tuberculosis; experiment: Antimicrobial activity against Mycobacterium tuberculosis H37Rv ATCC 27294 expressing luciferase reporter gene assessed as growth inhibition after 6 days by luminometry; type: functional; settings: H37Rv ATCC 27294, 144 h
Procedure, shortened: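 Luminescent H37Rv (pSMT1, V. harveyi luciferase) was declumped by filtration, adjusted to 50,000 RLU/ml in 7H9-10% FCS, and exposed to serial compound dilutions in triplicate for 6 days at 37 °C. Light was read for 10 s after adding 1% n-decanal. GI50 is the concentration giving 50% growth reduction versus untreated culture.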

Mycobacterium ulcerans = experiment: Antimicrobial activity against Mycobacterium ulcerans 1615 expressing luciferase reporter gene assessed as growth inhibition after 6 days by luminometry; type: functional; settings: Mycobacterium ulcerans, 1615, 144 h
Procedure, shortened: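 Luminescent M. ulcerans 1615 carrying pSMT1 luciferase plasmid, grown at 32 °C in 7H9 with 10% OADC and 0.2% glycerol. Serial dilutions from 10 mM DMSO stocks in 7H9 + 10% FCS; bacteria dosed at 50,000 RLU/ml, triplicate wells. After 6 days, light read over 10 s following 1% n-decanal in ethanol. GI50 taken at 50% growth reduction versus untreated culture.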

[11] = Antimicrobial activity against Mycobacterium avium subsp. avium ATCC 19698 expressing luciferase reporter gene assessed as growth inhibition after 6 days by luminometry; type: functional; settings: ATCC 19698, 144 h
[12] = test system: Mycobacterium avium subsp. paratuberculosis; experiment: Antimicrobial activity against Mycobacterium avium subsp. paratuberculosis ATCC 15769 expressing luciferase reporter gene assessed as growth inhibition after 6 days by luminometry; type: functional; settings: ATCC 15769, 144 h

Row | Compound | inhibition of growth at 0.5 µM [1] | inhibition of growth at 0.1 µM [2] | selectivity ratio [3] | IC50 [4] | inhibition of growth at 1 µM [5] | inhibition of growth at 2 µM [6] | MIC90 [7] | inhibition of growth at 10 µM [8] | inhibition of growth at 1 µM [9] | GI50 [10] | GI50 (Mycobacterium ulcerans) | GI50 [11] | GI50 [12]
1 | Cc1ccc(-c2cc3c4c(nccc4n2)-c2ccccc2C3=O)cc1 | 7% | 73% | 16.6 | 7.14 µM | 34.6% | 47.2% | 1.31 µM (≈ 0.422 µg/mL) | 100% | 100% | 0.43 µM | – | – | –
2 | Cc1nc(C(C)C)cc2c1C(=O)c1ccccc1C2=O | – | < 10% | – | – | – | – | – | 54% | 24% | – | – | – | –
3 | CC(C)(C)c1ccc(-c2cc3c4c(nccc4n2)-c2ccccc2C3=O)cc1 | – | 32% | – | – | – | – | – | 73% | 41% | – | – | – | –
4 | Cc1nccc2c1C(=O)c1ccccc1C2=O | – | 10% | – | – | – | – | – | 58% | 22% | – | – | – | –
5 | CN(C)/C=C/c1nc(-c2ccc(Cl)cc2)cc2c1C(=O)c1ccccc1C2=O | 19.8% | 34% | 34.2 | 18.8 µM | 35.6% | 54.4% | 1.1 µM (≈ 0.428 µg/mL) | 100% | 91% | 0.55 µM | 7.69 µM | 3.88 µM | 3.95 µM
6 | O=C1c2ccccc2-c2nccc3nc(-c4ccccc4)cc1c23 | 14.6% | 67% | 39.1 | 21.5 µM | 32.6% | 48.2% | 1.2 µM (≈ 0.37 µg/mL) | 100% | 95% | 0.55 µM | 10.6 µM | 4.22 µM | 3.21 µM
7 | COc1ccc(OC)c(-c2cc3c(c(/C=C/N(C)C)n2)C(=O)c2ccccc2C3=O)c1 | – | 35% | – | – | – | – | – | 87% | 47% | – | – | – | –
8 | CN(C)/C=C/c1nc(-c2ccccc2)cc2c1C(=O)c1ccccc1C2=O | 13.4% | 45% | 46.9 | 24.4 µM | 34.6% | 49.5% | 1.4 µM (≈ 0.496 µg/mL) | 100% | 100% | 0.52 µM | 8.65 µM | 4.89 µM | 3.68 µM
9 | O=C1c2ccccc2C(=O)c2c(O)cc(-c3ccccc3)cc21 | 36.6% | 15% | 12.6 | 10.8 µM | 49% | 68.3% | 2.12 µM (≈ 0.637 µg/mL) | 100% | 88% | 0.86 µM | 12.6 µM | 5.02 µM | 4.71 µM
10 | COc1ccc(OC)c(-c2cc3c4c(nccc4n2)-c2ccccc2C3=O)c1 | – | 39% | – | – | – | – | – | 87% | 75% | – | – | – | –
11 | CN(C)/C=C/c1nc(C(C)(C)C)cc2c1C(=O)c1ccccc1C2=O | – | 21% | – | – | – | – | – | 73% | 53% | – | – | – | –
12 | Cc1nc(C(C)(C)C)cc2c1C(=O)c1ccccc1C2=O | – | < 10% | – | – | – | – | – | 51% | 18% | – | – | – | –
13 | Cc1nc(-c2ccccc2)cc2c1C(=O)c1ccccc1C2=O | – | 21% | – | – | – | – | – | 98% | 66% | – | – | – | –
14 | Cc1nc(-c2ccc(Cl)cc2)cc2c1C(=O)c1ccccc1C2=O | – | 42% | – | – | – | – | – | 100% | 68% | – | – | – | –
15 | Cc1ccc(-c2cc3c(c(C)n2)C(=O)c2ccccc2C3=O)cc1 | – | 54% | – | – | – | – | – | 99% | 63% | – | – | – | –
16 | Cc1cncc2c1C(=O)c1ccccc1C2=O | – | < 10% | – | – | – | – | – | 48% | 11% | – | – | – | –
17 | CN(C)/C=C/c1cncc2c1C(=O)c1ccccc1C2=O | – | < 10% | – | – | – | – | – | 53% | 17% | – | – | – | –
18 | COc1ccc(OC)c(-c2cc3c(c(C)n2)C(=O)c2ccccc2C3=O)c1 | – | < 10% | – | – | – | – | – | 86% | 35% | – | – | – | –
19 | NNC(=O)c1ccncc1 [ISONIAZID] | 76.4% | 99% | – | – | 92.8% | 97.3% | 0.09 µM (≈ 0.0123 µg/mL) | 100% | 100% | 0.01 µM | – | – | –
20 | O=C1c2ccccc2-c2nccc3cncc1c23 | – | 11% | – | – | – | – | – | 62% | 25% | – | – | – | –
21 | Cc1nc(-c2ccc(F)cc2)cc2c1C(=O)c1ccccc1C2=O | – | 41% | – | – | – | – | – | 100% | 68% | – | – | – | –
22 | Cc1ccc(-c2cc(O)c3c(c2)C(=O)c2ccccc2C3=O)cc1 | – | 21% | – | – | – | – | – | 98% | 35% | – | – | – | –
23 | O=C1c2ccccc2-c2nccc3nc(-c4ccc(Cl)cc4)cc1c23 | 2.27% | 77% | > 69.4 | > 50 µM | 20.3% | 44.2% | 1.85 µM (≈ 0.634 µg/mL) | 99% | 99% | 0.72 µM | – | – | –
24 | COc1ccc(-c2cc3c(c(C)n2)C(=O)c2ccccc2C3=O)cc1 | – | 32% | – | – | – | – | – | 100% | 70% | – | – | – | –
